Results gathered from unrelated publications.

Compound | cell line | assay | setting | IC50
NCc1ccc(-c2nn(Cc3ccncc3)c3ccccc23)o1 | CC-LP-1 | cell growth or viability, ATP luminescence |  | > 46 µM
O=C(NS(=O)(=O)c1ccc(C(F)(F)F)cc1)c1cc2ccccc2n1Cc1ccc(Br)c2ccccc12 | mouse BMDM | IL-1β release, inhibitor, ELISA | LPS-stimulated | 7.28 µM
O=c1[nH]cc(F)c(=O)[nH]1 | HSF | cell growth or viability, MTT | 48 h | 76.9 µM
O=C(NO)c1ccc(Cn2cnc3c(Nc4ccc(F)c(Cl)c4)ncnc32)cc1 | NB-4 | cell growth or viability, MTT | 72 h | 2.34 µM
Cc1cnc(CNC(=O)c2c(=O)c3ccc(N4CCCN(C)CC4)nc3n3c2sc2ccccc23)cn1 | SNU-449 | cell growth or viability, imaging | 72 h | 0.37 µM
COc1ccc(Nc2ncnc3c2ncn3Cc2ccc(C(=O)NO)cc2)cc1 | NB-4 | cell growth or viability, MTT | 72 h | 0.87 µM
CNC(=O)c1cc(Oc2ccc(NC(=O)Nc3ccc(Cl)c(C(F)(F)F)c3)cc2)ccn1 | BGC-823 | cell growth or viability, MTT | 48 h | 6.08 µM
COc1cc(Cn2nc(-c3ccc(CO)o3)c3ccccc32)ccn1 | CC-LP-1 | cell growth or viability, ATP luminescence |  | > 46 µM
Nc1ccccc1NC(=O)c1ccc(Cn2cnc3c(Nc4ccc(Br)cc4F)ncnc32)cc1 | HEL | cell growth or viability, MTT | 72 h | 17 µM
O=c1[nH]cc(F)c(=O)[nH]1 | BGC-823 | cell growth or viability, MTT | 48 h | 15.2 µM
COc1cccc2c1C(=O)c1c(O)c3c(c(O)c1C2=O)C[C@@](O)(C(=O)CO)C[C@@H]3O[C@H]1C[C@H](N)[C@H](O)[C@H](C)O1 | HeLa | cell growth or viability, MTT | 48 h | 0.51 µM
C(=N\Nc1cc(N/N=C/c2ccc3ccccc3n2)ncn1)/c1ccc2ccccc2n1 | BGC-823 | cell growth or viability, MTT | 48 h | 12.3 µM
COc1cccc(Cn2nc(-c3ccc(CO)o3)c3ccccc32)c1 | CC-LP-1 | cell growth or viability, ATP luminescence |  | > 46 µM
Nc1ccccc1NC(=O)c1ccc(Cn2cnc3c(Nc4ccc(Cl)cc4)ncnc32)cc1 | HEL | cell growth or viability, MTT | 72 h | 13 µM
CN(C)CCNC(=O)c1cccn2c(=O)c3cc4ccccc4cc3nc12 | SNU-449 | cell growth or viability, imaging | 72 h | 36.3 µM
CCC(=CCc1c(O)cc2c(c1O)C(=O)C[C@H](c1ccccc1O)O2)CC | HeLa | cell growth or viability, MTT | 48 h | 37.4 µM
O=C(NO)c1ccc(Cn2cnc3c(Nc4ccc(Cl)cc4)ncnc32)cc1 | NB-4 | cell growth or viability, MTT | 72 h | 0.41 µM
OCc1ccc(-c2nn(Cc3ccccc3)c3ccccc23)o1 | CC-LP-1 | cell growth or viability, ATP luminescence |  | > 46 µM

Compound | cell line | assay | setting | IC50
O=C(CSc1nc2ccccc2s1)N/N=C/c1ccc(OCC(=O)Nc2ccc(Br)cc2)cc1 | HEL 299 | cell growth or viability, MTS | 72 h | > 100 µM
Cc1cc(NS(=O)(=O)c2ccc(NC(=O)/C(C#N)=C/c3cccnc3)cc2)no1 | HSF | cell growth or viability, MTT | 48 h | > 200 µM
C#Cc1cccc(Nc2ncnc3cc(OCCOC)c(OCCOC)cc23)c1 | BGC-823 | cell growth or viability, MTT | 48 h | > 20 µM
O=C(CSc1nc2ccccc2s1)N/N=C/c1ccc(OCC(=O)Nc2cccc([N+](=O)[O-])c2)cc1 | HEL 299 | cell growth or viability, MTS | 72 h | > 100 µM
COc1ccc(Nc2ncnc3c2ncn3Cc2ccc(C(=O)Nc3ccccc3N)cc2)cc1 | HEL | cell growth or viability, MTT | 72 h | 16.8 µM
CN(C)c1cccc2c(S(=O)(=O)NCCCCN=C=S)cccc12 | HDFa | cell growth or viability, MTT | 24 h | 28.4 µM
O=C(NO)c1ccc(Cn2cnc3c(Nc4cccc([N+](=O)[O-])c4)ncnc32)cc1 | NB-4 | cell growth or viability, MTT | 72 h | 0.58 µM
COc1cccc2c1C(=O)c1c(O)c3c(c(O)c1C2=O)C[C@@](O)(C(=O)CO)C[C@@H]3O[C@H]1C[C@H](N)[C@H](O)[C@H](C)O1 | BGC-823 | cell growth or viability | 96 h | 0.0818 µM
CN1C(=O)C(=O)c2cc3c(c4c2c1cc1ccccc14)OCO3 | H69AR | cell growth or viability, MTT | 75 h | 44.6 µM
O=C(CSc1nc2ccccc2s1)N/N=C/c1ccc(OCC(=O)Nc2cccc(Br)c2)cc1 | HEL 299 | cell growth or viability, MTS | 72 h | > 100 µM
OCc1ccc(-c2nn(Cc3cccnc3)c3cccnc23)o1 | CC-LP-1 | cell growth or viability, ATP luminescence |  | > 46 µM
C=CC(=O)N1CCC[C@@H](n2nc(-c3ccc(Oc4ccccc4)cc3)c3c(N)ncnc32)C1 | SU-DHL-6 | cell growth or viability, resazurin | 72 h | > 0.5 µM
COc1ncccc1Cn1nc(-c2ccc(CO)o2)c2ccccc21 | CC-LP-1 | cell growth or viability, ATP luminescence |  | > 46 µM
O=C(NO)c1ccc(Cn2cnc3c(Nc4ccc(Br)cc4F)ncnc32)cc1 | HEL | cell growth or viability, MTT | 72 h | 2.46 µM
NCc1ccc(-c2nn(Cc3ccccc3)c3ccccc23)o1 | CC-LP-1 | cell growth or viability, ATP luminescence |  | > 46 µM
Cc1cc2c(C(N)=O)cccc2n1-c1nc2c(c(NCc3ccccc3)n1)CCCN2 | KMS-11 | cell growth or viability | 72 h | 1.3 µM
Cc1cc(NS(=O)(=O)c2ccc(NC(=O)/C(C#N)=C/c3ccc(N4CCCCC4)cc3)cc2)no1 | HSF | cell growth or viability, MTT | 48 h | > 200 µM
COc1ccccc1Cn1nc(-c2ccc(CO)o2)c2ccccc21 | CC-LP-1 | cell growth or viability, ATP luminescence |  | ~46 µM
